In ChEMBL document CHEMBL1125878, “Aminoalkynyldithianes. A new class of calcium channel blockers” (J Med Chem, 1991):
pIC50: −log10 of the molar value.

Experiments:
Assay type in all cases: functional
[1] = organism: Cavia porcellus; assay: The compound was tested for antagonism of calcium-induced contractions of guinea pig ileal strips.
Method in brief: (§1)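 Guinea pig ileal strips held at 0.5 g resting tension, equilibrated 60 min, isometric recording. Depolarized with KCl (80 mM) 6 min, then cumulative CaCl2 0.2-8.0 mM; wash, control curve, then curves with three drug concentrations added right after KCl (6 min). Kb = concentration giving 2-fold rightward shift, from EC50 ratios; means of 3-10 experiments ± SE.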

[2] = The compound was tested for inhibition of calcium influx into neuronal (NG108-15) cells.; conditions: Mus musculus
Method in brief: (§2)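 NG108-15 cells, differentiated with dibutyryl cAMP (1.0 mM, 4 days), loaded with Quin 2-AM (100 μM) 1 h at 37 °C, washed. Suspensions (ca. 3 × 10^6 cells) at 37 °C preincubated 1 min with drug, then depolarized with KCl (50 mM); fluorescence ex 339/em 492 nm. IC50 = half-maximal fluorescence decrease, logit analysis; means ± SE.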

[3] = organism: Cavia porcellus; assay: Antagonism of calcium-induced contractions of guinea pig ileal strips; method in brief: as §1
[4] = The compound was tested for inhibition of calcium influx into neuronal (NG108-15) cells; conditions: Mus musculus; method in brief: as §2

| Structure (SMILES) | Kb [3] | other results |
| --- | --- | --- |
| COc1ccc([C@@H]2Sc3ccccc3N(CCN(C)C)C(=O)[C@@H]2OC(C)=O)cc1 [DILTIAZEM] | – | Kb [1]: 47 nM; pIC50 [2]: 4.83 |
| CN1CCN(CC#CCCC2(C3(O)c4ccccc4Oc4ccccc43)SCCCS2)CC1 | 490 nM | – |
| CCN(C)CC#CCCC1(C2(O)c3ccccc3Sc3ccc(Cl)cc32)SCCCS1 (stereo not drawn) | 2530 nM | – |
| CN(CC#CCCC1SCCCS1)CCCCc1ccccc1 | 3430 nM | – |
| CN(CC#CCCC1(C2(O)c3ccccc3Oc3ccccc32)SCCCS1)CCCCc1ccccc1 | 1900 nM | – |
| CCN(C)CC#CCCC1SCCCS1 | – | pIC50 [4]: < 5.00 |
| CCOC(=O)C1=C(C)NC(C)=C(C(=O)OC)C1c1cccc([N+](=O)[O-])c1 (stereo not drawn) [NITRENDIPINE] | 2 nM | pIC50 [4]: 7.80 |
| CCN(CC)CC#CCCCCC1(C2(O)c3ccccc3Oc3ccccc32)SCCCS1 | 1740 nM | – |
| COc1ccc(CCN(C)CC#CCCC(O)(c2ccccc2)C2SCCCS2)cc1OC (stereo not drawn) | 1230 nM | pIC50 [4]: 5.74 |
| CCN(C)CC#CCCC1(C2(O)c3ccccc3Oc3ccccc32)SCCCS1 | 1510 nM | – |
| CCN(CC)CC#CCCCC1(C2(O)c3ccccc3Oc3ccccc32)SCCCS1 | 170 nM | pIC50 [4]: 6.00 |
| CCN(CC)CC#CCCC1(C2(O)c3ccccc3C=Cc3ccccc32)SCCCS1 | 300 nM | – |
| CCN(CC)CC#CCCC(O)(c1ccccc1)C1SCCCS1 (stereo not drawn) | 6700 nM | pIC50 [4]: 4.75 |
| CN(CC#CCCC1(C(O)(c2ccccc2)c2ccccc2)SCCCS1)CCCc1ccccc1 | 1630 nM | – |
| CCN(CC)CC#CCCC1(C2(O)c3ccccc3Sc3ccccc32)SCCCS1 | 130 nM | – |
| CN(CC#CCCC(O)(c1ccccc1)C1SCCCS1)CCc1ccccc1 (stereo not drawn) | 2250 nM | pIC50 [4]: 5.80 |
| CN(C)CC#CCCC1(C2(O)c3ccccc3Oc3ccccc32)SCCCS1 | 1150 nM | – |
| CCN(CC#CCCC1(C2(O)c3ccccc3Oc3ccccc32)SCCCS1)C(C)C | 460 nM | – |
| CN(CC#CCCC1(c2ccccc2)SCCCS1)CCc1ccccc1 | 1740 nM | pIC50 [4]: 5.27 |
| CCN(CC)CC#CCCC1(C(O)(c2ccccc2)C2CCCCC2)SCCCS1 (stereo not drawn) | 1140 nM | – |
| CN(C)CC#CCCC1(C2(O)c3ccccc3Sc3ccc(Cl)cc32)SCCCS1 (stereo not drawn) | 2330 nM | – |

| Structure (SMILES) | Kb [3] | other results |
| --- | --- | --- |
| CCN(CC)CC#CCCC1(Cc2ccccc2)SCCCS1 | 1960 nM | – |
| CCN(CC)CC#CCCC1(C2(O)c3ccccc3Sc3ccc(Cl)cc32)SCCCS1 (stereo not drawn) | 330 nM | – |
| CCCN(CC#CCCCC1SCCCS1)CCC | 7500 nM | – |
| COc1ccc(N(C)CC#CCCC2SCCCS2)cc1OC | 2220 nM | – |
| CCN(CC)CC#CCCC1(C2(O)c3ccccc3Oc3ccccc32)SCCCS1 | 160 nM | pIC50 [4]: 5.64 |
| CN(CC#CCCC1(C(O)(c2ccccc2)C2CCCCC2)SCCCS1)CCc1ccccc1 (stereo not drawn) | 3750 nM | – |
| CCN(CC)CC#CCCC1(C(c2ccccc2)c2ccccc2)SCCCS1 | 500 nM | – |
| CCN(CC)CC#CCCC1(c2ccccc2)SCCCS1 | 900 nM | pIC50 [4]: 5.17 |
| CN(CC#CCCC1SCCCS1)Cc1ccccc1 | 8020 nM | – |
| CN(CC#CCCC1SCCCS1)CCc1ccccc1 | 2270 nM | – |
| CCN(CC)CC#CCCC1(C(O)(c2ccccc2)C2CCCC2)SCCCS1 (stereo not drawn) | 980 nM | – |
| COc1ccc(CCN(C)CCCC(C#N)(c2ccc(OC)c(OC)c2)C(C)C)cc1OC (stereo not drawn) [VERAPAMIL] | 20 nM | pIC50 [4]: 5.19 |
| CCN(CC)CC#CCCCCC1SCCCS1 | > 5000 nM | – |
| CCN(CC)CC#CCCC1(C2(O)CCCc3ccccc32)SCCCS1 (stereo not drawn) | 830 nM | – |
| CN(CC#CCCCC1SCCCS1)Cc1ccccc1 | 4450 nM | – |
| CN(CC#CCCC1SCCCS1)CCCc1ccccc1 | 2980 nM | – |
| CN(CC#CCCC1(C2(O)c3ccccc3Sc3ccccc32)SCCCS1)CCCc1ccccc1 | 4160 nM | – |
| CN(CC#CCCC1(C2(O)c3ccccc3Sc3ccccc32)SCCCS1)CCCCc1ccccc1 | 3400 nM | – |
| CCN(CC)CC#CCCC1(C(C)(O)c2ccccc2)SCCCS1 (stereo not drawn) | 2510 nM | – |
| CN(CC#CCCCC1SCCCS1)CCc1ccccc1 | 4150 nM | – |
| CCN(C)CC#CCCC1(C2(O)c3ccccc3Sc3ccccc32)SCCCS1 | 570 nM | – |

| Structure (SMILES) | Kb [3] | other results |
| --- | --- | --- |
| CCCN(CC#CCC1(c2ccccc2)SCCCS1)CCC | 1010 nM | pIC50 [4]: 5.77 |
| CCN(CC)CC#CCC1(c2ccccc2)SCCCS1 | 4270 nM | pIC50 [4]: 5.19 |
| CCCN(CC#CCCCC1(C2(O)c3ccccc3Oc3ccccc32)SCCCS1)CCC | 470 nM | – |
| CN(CC#CCCC1(C(O)(c2ccccc2)c2ccccc2)SCCCS1)Cc1ccccc1 | 3170 nM | – |
| CN(CC#CCCC1SCCCS1)CCc1ccc2ccccc2c1 | 4730 nM | – |
| OCCN1CCN(CC#CCCC2SCCCS2)CC1 | > 10000 nM | – |
| CCN(CC)CC#CCCC1(C2(O)c3ccccc3CCc3ccccc32)SCCCS1 | 1270 nM | – |
| OC1(C2(CCC#CCN3CCCCC3)SCCCS2)c2ccccc2Sc2ccccc21 | 3660 nM | – |
| CN(CC#CCCC1(C(O)(c2ccccc2)c2ccccc2)SCCCS1)CCc1ccccc1 | 2650 nM | – |
| CN(CC#CCCC1SCCCS1)CCc1cccc2ccccc12 | 1520 nM | – |
| CC(C)N(CC#CCCCC1(C2(O)c3ccccc3Oc3ccccc32)SCCCS1)C(C)C | 200 nM | pIC50 [4]: 5.34 |
| CN(C)CC#CCCC1(C2(O)c3ccccc3Sc3ccccc32)SCCCS1 | 680 nM | – |
| CN(CC#CCCC1SCCCS1)Cc1ccc2ccccc2c1 | 8330 nM | – |
| COc1ccc(CCN(C)CC#CCCC(O[Si](C)(C)C)(c2ccccc2)C2SCCCS2)cc1OC (stereo not drawn) | 570 nM | – |
| CN(CC#CCCC1(C2(O)c3ccccc3Sc3ccc(Cl)cc32)SCCCS1)CCCc1ccccc1 (stereo not drawn) | > 7000 nM | – |
| OC1(C2(CCC#CCN3CCCCC3)SCCCS2)c2ccccc2Sc2ccc(Cl)cc21 (stereo not drawn) | 6090 nM | – |
| CCN(CC)CC#CCCC1(C2(O)CCOc3ccccc32)SCCCS1 (stereo not drawn) | 1940 nM | – |
| OC1(C2(CCC#CCN3CCCCC3)SCCCS2)c2ccccc2Oc2ccccc21 | 390 nM | pIC50 [4]: 5.19 |
| COc1ccc(CCN(C)CC#CCC2(c3ccccc3)SCCCS2)cc1OC | 1170 nM | pIC50 [4]: 5.82 |
| CCCN(CC#CCCCC1(C2(O)c3ccccc3Sc3ccccc32)SCCCS1)CCC | 770 nM | – |
| CN(CC#CCCC1(C2(O)c3ccccc3Oc3ccccc32)SCCCS1)CCCc1ccccc1 | 3090 nM | – |
